pEC50, pIC50, pKi: −log10 of the molar value. Converted amounts (≈) assume the structure as drawn. The source made the active and inactive calls. The calls are words filed in the database; no cut-off is given here.
Key:
Escherichia coli [1] = experiment: Competitive inhibition of Escherichia coli XGPRT expressed in Escherichia coli SPhi606 using guanine as substrate by spectrophotometric analysis in presence of PRib-PP
How it was run: (§1)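 Enzymes (wild-type XGPRT, HPRT, and the XGPRT mutant lacking six flexible-loop residues) were expressed in E. coli SΦ606, purified to homogeneity and stored at −70 °C in 0.1 M Tris-HCl, 10 mM MgCl2, 1 mM DTT, pH 7.4. Ki was determined spectrophotometrically. Fixed base was 60 μM: guanine for XGPRT, hypoxanthine for HPRT. PRib-PP was varied from 14 to 1000 μM, and inhibitor from 0.1 to 140 μM.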

[2] = Inhibition of Escherichia coli recombinant XGPRT mutant expressed in Escherichia coli SPhi606 using guanine as substrate by spectrophotometric analysis; how it was run: as §1
[3] = Inhibition of Escherichia coli XGPRT expressed in Escherichia coli SPhi606 using guanine as substrate by spectrophotometric analysis; how it was run: as §1
[4] = tested on: Mycobacterium tuberculosis; experiment: Antimycobacterial activity against Mycobacterium tuberculosis H37Ra ATCC 25177 at >= 250 uM after 5 days by resazurin reduction assay; type: functional, organism-based
How it was run: (§2)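 M. tuberculosis H37Ra grown at 37 °C in 7H9 with OADC, 0.5% glycerol, 0.05% Tween-80 for about 14 days to mid-exponential phase (OD600 0.4−0.8). Diluted to OD600 0.001 (about 2 × 10^4 CFU/ml) in 7H9S with 0.5% DMSO and exposed to serially diluted compounds. Incubated 5 days at 37 °C, then resazurin added. Fluorescence (ex 530/em 580 nm) read 30 h later. Signal normalised to no-inhibitor and no-bacteria controls to give IC50.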

[5] = Selectivity index, ratio of EC50 for human A549 cells to MIC50 for Mycobacterium tuberculosis H37Ra ATCC 25177; type: functional
A549 = experiment: Cytotoxicity against human A549 cells after 4 days by coulter counter analysis; type: cell-based; conditions: A549, 96 h
[6] = tested on: Mycobacterium tuberculosis; experiment: Antimycobacterial activity against Mycobacterium tuberculosis H37Ra ATCC 25177 after 5 days by resazurin reduction assay; type: functional, organism-based; conditions: H37Ra ATCC 25177, 120 h; how it was run: as §2
[7] = Inhibition of Escherichia coli HPRT expressed in Escherichia coli SPhi606 using hypoxanthine as substrate by spectrophotometric analysis; how it was run: as §1
[8] = Binding affinity to Escherichia coli XGPRT
Escherichia coli [9] = experiment: (§3) Non-competitive inhibition of Escherichia coli HPRT expressed in Escherichia coli SPhi606 using hypoxanthine as substrate by spectrophotometric analysis in presence of PRib-PP; how it was run: as §1
[10] = as §3; how it was run: as §1
[11] = Competitive inhibition of Escherichia coli XGPRT expressed in Escherichia coli SPhi606 using guanine as substrate by spectrophotometric analysis in presence of pyrophosphate
How it was run: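 Ki was determined spectrophotometrically on purified XGPRT expressed in E. coli SΦ606, with guanine fixed at 60 μM. PRib-PP was varied from 14 to 1000 μM, and inhibitor from 0.1 to 140 μM. Pyrophosphate (33 μM) was added to the assay mixture along with the inhibitor.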

SMILES | pKi [2] | pKi [3] | pKi [7] | further results
Nc1nc2c(ncn2[C@H]2CN(C(=O)CP(=O)(O)O)C[C@H]2O)c(=O)[nH]1 | 5.52 | 5.66 |  | inhibition (Escherichia coli [1]): Active
Nc1nc2c(ncn2CC(COCCP(=O)(O)O)OCCP(=O)(O)O)c(=O)[nH]1 (centres undefined) |  | 6.96 |  | Activity [4]: inactive; Selectivity Index [5]: >=17
CCOC(=O)[C@H](Cc1ccccc1)NP(=O)(COCC(COCP(=O)(N[C@@H](Cc1ccccc1)C(=O)OCC)N[C@@H](Cc1ccccc1)C(=O)OCC)Cn1cnc2c(=O)[nH]c(N)nc21)N[C@@H](Cc1ccccc1)C(=O)OCC |  |  |  | pEC50 (A549): < 3.52; pIC50 [6]: 5.30; MIC99 [6]: 20 µM (≈ 22.6 µg/mL)
CC(C)(C)C(=O)SCCOP(=O)(CC(=O)N1CC[C@H](n2cnc3c(=O)[nH]c(N)nc32)C1)OCCSC(=O)C(C)(C)C |  |  |  | pEC50 (A549): < 3.52; pIC50 [6]: 5.30; MIC99 [6]: 20 µM (≈ 12.6 µg/mL)
Nc1nc2c(ncn2C(COCP(=O)(O)O)COCP(=O)(O)O)c(=O)[nH]1 | 4.80 | 5.52 |  | 
CCOC(=O)[C@H](Cc1ccccc1)NP(=O)(CCOCC(Cn1cnc2c(=O)[nH]c(N)nc21)OCCP(=O)(N[C@@H](Cc1ccccc1)C(=O)OCC)N[C@@H](Cc1ccccc1)C(=O)OCC)N[C@@H](Cc1ccccc1)C(=O)OCC (some centres undefined) |  |  |  | pEC50 (A549): 4.00; pIC50 [6]: 5.30; MIC99 [6]: 20 µM (≈ 22.8 µg/mL)
Nc1nc2c(ncn2[C@H]2CCN(C(=O)CP(=O)(O)O)C2)c(=O)[nH]1 | 5.52 | 6.64 |  | Activity [4]: inactive; Selectivity Index [5]: >=17; inhibition (Escherichia coli [1]): Active
Nc1nc2c(ncn2C(COCP(=O)(O)O)C(O)COCP(=O)(O)O)c(=O)[nH]1 (centres undefined) | 4.85 | 4.68 |  | 
O=c1[nH]cnc2c1ncn2CCOCCP(=O)(O)O | 4.34 | 5.82 | 4.77 | 
Nc1nc2c(ncn2[C@@H]2O[C@H](COP(=O)(O)O)[C@@H](O)[C@H]2O)c(=O)[nH]1 | 3.92 |  | 3.28 | pKi [8]: 5.35
O=c1[nH]cnc2c1ncn2CC(O)COCP(=O)(O)O (centres undefined) | < 3.70 | 4.80 | 4.14 | inhibition (Escherichia coli [9]): Active
O=C(CP(=O)(O)O)N1CC[C@@H](n2cnc3c(=O)[nH]cnc32)C1 | < 3.70 | < 3.70 | 4.46 | 
Nc1nc2c(ncn2CC(COCP(=O)(O)O)COCP(=O)(O)O)c(=O)[nH]1 | 6.62 | 8.00 |  | Activity [4]: inactive; Selectivity Index [5]: >=17
Nc1nc2c(ncn2CC(O)COCP(=O)(O)O)c(=O)[nH]1 (centres undefined) | ≤ 5.52 |  | < 3.15 | pKi [10]: 4.46; pKi [11]: 6.49
Nc1nc2c(ncn2[C@@H]2CN(C(=O)CP(=O)(O)O)C[C@H]2OC(=O)CP(=O)(O)O)c(=O)[nH]1 | 5.59 | 6.40 |  | inhibition (Escherichia coli [1]): Active
CCOC(=O)[C@H](Cc1ccccc1)NP(=O)(COCC(COCP(=O)(N[C@@H](Cc1ccccc1)C(=O)OCC)N[C@@H](Cc1ccccc1)C(=O)OCC)Cn1cnc2c(=O)[nH]cnc21)N[C@@H](Cc1ccccc1)C(=O)OCC |  |  |  | pEC50 (A549): 4.00; pIC50 [6]: 5.30; MIC99 [6]: 20 µM (≈ 22.3 µg/mL)
Nc1nc2c(ncn2CCOCCP(=O)(O)O)c(=O)[nH]1 | 4.96 | 6.15 |  | 
O=c1[nH]cnc2c1ncn2CC(COCP(=O)(O)O)COCP(=O)(O)O |  |  | 6.10 | Activity [4]: inactive; Selectivity Index [5]: 4
O=c1[nH]cnc2c1ncn2C(COCP(=O)(O)O)COCP(=O)(O)O |  | 4.14 |  | 
Nc1nc2c(ncn2[C@@H]2CN(C(=O)CP(=O)(O)O)C[C@@H]2O)c(=O)[nH]1 | < 3.60 | < 3.60 |  | 

— ChEMBL document CHEMBL2417550, “Inhibition of the Escherichia coli 6-oxopurine phosphoribosyltransferases by nucleoside phosphonates: potential for new antibacterial agents” (J Med Chem, 2013)
